Values joined by “and” are separate entries in the source; they are usually repeats but may differ in a detail not shown here. Equal entries are not always repeated.
Tests used:
Mus musculus [1] = assay: The compound was tested for radioprotective activity (DRF) in mice 2 hours before whole body irradiation with value in braces indicating the administered dose in mg/Kg
Mus musculus [2] = assay: The compound was tested for radioprotective activity (DRF) in mice 15 min before whole body irradiation with value in braces indicating the administered dose in mg/Kg
[3] = The compound was tested for toxicity in mice, expressed as LD50; assay type: organism-based; details: in vivo
In short: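 Three-month-old inbred albino CXVII mice (about 25 g) received compounds dissolved in distilled water by intraperitoneal injection. A preliminary study set the dose range. Five groups of 10 mice then each received a different dose within that range. LD50 was derived by probit analysis.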

## CC(=O)SCCNC(=O)CNC(=O)[C@@H](C)N
Mus musculus [1]
  DRF: 1
Mus musculus [2]
  DRF: 1.55 and 1
[3]
  LD50: 1500 mg/kg

## C[C@H](N)C(=O)NCC(=O)NCCSSCCNC(=O)CNC(=O)[C@@H](C)N
Mus musculus [2]
  DRF: 1.35 and 1
[3]
  LD50: 1500 mg/kg

## NCC(=O)NCC(=O)NCCSSCCNC(=O)CNC(=O)CN
Mus musculus [1]
  DRF: 1
Mus musculus [2]
  DRF: 1.1 and 1
[3]
  LD50: 2000 mg/kg

## CC(=O)SCCNC(=O)CNC(=O)CN
Mus musculus [2]
  DRF: 1.55
[3]
  LD50: 2400 mg/kg

## CC(=O)SCCNC(=O)CN
Mus musculus [1]
  DRF: 1
Mus musculus [2]
  DRF: 1.4 and 1
[3]
  LD50: 1500 mg/kg

## C[C@H](NC(=O)CN)C(=O)NCCSSCCNC(=O)[C@@H](C)NC(=O)CN
Mus musculus [2]
  DRF: 1.1
[3]
  LD50: 800 mg/kg

## CC(=O)SCCNC(=O)[C@H](C)NC(=O)CN
Mus musculus [1]
  DRF: 1
Mus musculus [2]
  DRF: 1.25
[3]
  LD50: 1500 mg/kg

From ChEMBL document CHEMBL1124382, “Synthesis and radioprotective activity of dipeptide cysteamine and cystamine derivatives” (J Med Chem, 1989)
